Data set [1] relates to PBL. Description: Cytotoxicity against solid form of Graffi myeloid tumor bearing hamster PBL after 24 hrs by trypan blue assay. Format: cell-based. The conditions noted are these: Cricetinae. A digest of the protocol:
(§1)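 Thymocytes and peripheral blood lymphocytes came from sexually mature hamsters bearing solid Graffi myeloid tumor. Compounds were made up at 0.5 mg/ml in DMSO, and this stock was diluted 1:10, 1:100, 1:1000 and 1:100,000. Equal volumes of cells and dilution were mixed and held 24 h at 37 °C in humidified 5% CO2. Survival was scored by 0.2% trypan blue exclusion under the microscope, and IC50 was derived.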

The nature of data set [2]: Stimulation of immune response in pretreated spleen cells isolated from Graffi myeloid tumor bearing hamster assessed as number of plaque forming cells after 24 hrs by modified agar-plate method. The format is cell-based. The conditions noted are these: cricetinae. A digest of the protocol:
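Plaque-forming (haemolysin-producing B) cells were counted by the Cunningham–Szenberg method. Cells from treated tumor-bearing hamsters were mixed with complement and sheep red blood cells and loaded into chambers. Haemolytic zones were counted per 10⁶ lymphocytes. Values are means of three experiments, compared against cells from control animals.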

For data set [3], the system named is PBL. Description: Stimulation of immune response in pretreated […] isolated from Graffi myeloid tumor bearing hamster assessed as number of plaque forming cells after 24 hrs […]. The format is cell-based. The conditions noted are these: cricetinae.
Data set [4] can be described thus: Stimulation of immune response in pretreated spleen cells isolated from Graffi myeloid tumor bearing hamster assessed as rosette formation. To be noted: cricetinae. The format is cell-based.
Data set [5] can be described thus: Cytotoxicity against solid form of Graffi myeloid tumor bearing hamster thymocytes after 24 hrs by trypan blue assay. Format: cell-based. The conditions noted are these: cricetinae, thymocyte. A digest of the protocol: as §1
Data set [6] relates to PBL. The data set is described as follows: Stimulation of immune response in pretreated PBL isolated from Graffi myeloid tumor bearing hamster assessed as rosette formation. Format: cell-based. To be noted: cricetinae.
A short description of data set [7]: Stimulation of immune response in pretreated thymocytes isolated from Graffi myeloid tumor bearing hamster assessed as ratio of migration area of experimental cells to control cells after 16 hrs by indirect agarose technique. To be noted: cricetinae, thymocyte. The format is cell-based. A digest of the protocol: (§2)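 Cells came from treated tumor-bearing hamsters: spleen cells, thymocytes or blood lymphocytes. They were loaded into 3-mm wells cut in an agarose monolayer in 50 mm Petri dishes and kept 16 h at 37 °C, 5% CO2. The migration area was then measured. The migration index (LIF) is the ratio of experimental to control migration area. Values are means of three experiments.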

Data set [8] can be described thus: Cytotoxicity against thymocytes isolated from solid form of Graffi myeloid tumor bearing hamster pretreated at 0.5 mg/ml, ip for 5 days measured after 24 hrs by trypan blue assay. To be noted: cricetinae, thymocyte. A digest of the protocol: (§3)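 Tumor-bearing hamsters first received compound at 0.5 mg/ml i.p. Thymocytes or blood lymphocytes were isolated five days later. These were exposed in vitro to serial dilutions of a DMSO stock (5 mg/ml) for 24 h at 37 °C, 5% CO2, then scored with 0.2% trypan blue. Each IC50 is the mean of three parallel samples in three independent experiments.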

Data set [9] in a line: Stimulation of immune response in pretreated thymocytes isolated from Graffi myeloid tumor bearing hamster assessed as rosette formation. To be noted: cricetinae, thymocyte. Format: cell-based.
Data set [10] can be described thus: Stimulation of immune response in pretreated thymocytes isolated from Graffi myeloid tumor bearing hamster assessed as number of plaque forming cells after 24 hrs […]. The conditions noted are these: cricetinae, thymocyte. Format: cell-based.
The test system of data set [11] is PBL. The data set is described as follows: Cytotoxicity against PBL isolated from solid form of Graffi myeloid tumor bearing hamster pretreated at 0.5 mg/ml, ip for 5 days measured after 24 hrs by trypan blue assay. To be noted: Cricetinae. A digest of the protocol:
as §3

The nature of data set [12]: Stimulation of immune response in pretreated thymocytes isolated from Graffi myeloid tumor bearing hamster assessed as migration area after 16 hrs by indirect agarose technique. The format is cell-based. The conditions noted are these: cricetinae, thymocyte. A digest of the protocol: as §2
Data set [13] is described as follows: Stimulation of immune response in pretreated spleen cells isolated from Graffi myeloid tumor bearing hamster assessed as migration area after 16 hrs by indirect agarose technique. The conditions noted are these: cricetinae. The format is cell-based. In outline:
as §2

The test system of data set [14] is PBL. Description: Stimulation of immune response in pretreated PBL isolated from Graffi myeloid tumor bearing hamster assessed as ratio of migration area of experimental cells to control cells after 16 hrs by indirect agarose technique. The format is cell-based. To be noted: cricetinae. A digest of the protocol: as §2
The subject of data set [15] is PBL. The data set is described as follows: Stimulation of immune response in pretreated PBL isolated from Graffi myeloid tumor bearing hamster assessed as migration area after 16 hrs by indirect agarose technique. The format is cell-based. To be noted: cricetinae. In outline:
as §2

A short description of data set [16]: Stimulation of immune response in pretreated spleen cells isolated from Graffi myeloid tumor bearing hamster assessed as ratio of migration area of experimental cells to control cells after 16 hrs by indirect agarose technique. The format is cell-based. The conditions noted are these: cricetinae. In outline:
as §2

Data set [17] is described as follows: Cytotoxicity against pretreated spleen cells isolated from Graffi myeloid tumor bearing hamster assessed as full lysis. Format: cell-based. To be noted: cricetinae.

As a reminder, the IC50 is the concentration at which inhibition is half-maximal.

For the compound `CCNC(=S)NNC(=O)c1ccc(-c2ccccc2)s1`, the IC50 was found to be 1640 nM in data set [1], 2100 nM in data set [5], 3500 nM in [8] and 320 nM in data set [11]. The Activity in data set [2] is reported as 2010; in data set [3], 5200; in data set [4], “Not Active”; in [6], “Not Active”; in [9] it was “Not Active”; in data set [10] it was 7800. The Activity in data set [12] is 202 mm2; in data set [13] it was 822 mm2. Further, the Ratio in data set [7] is listed as 0.104.

Consider `Nn1c(-c2ccc(-c3ccccc3)s2)n[nH]c1=S`, for which the Activity in data set [2] is reported as 4700; in data set [3], 19920; in data set [4], “Not Active”; in [6] it was “Not Active”; in data set [9] it was “Not Active”; in data set [10] it was 19200. Moreover, the Activity in data set [12] is on record as 1836 mm2; in data set [13], 2332 mm2. Besides, the IC50 in data set [5] came to 240 nM; in [8], 0.001 nM; in data set [11], 12 nM. Also, the Ratio in [7] stood at 0.954.

In the case of `CCNc1nnc(-c2cc3c(s2)CCCC3)s1`, the IC50 in data set [1] was 320 nM; in [5] it was 260 nM; in data set [8], 0.0052 nM; in data set [11], 410 nM. Besides, the Activity is 3928 in [2]; 14288 in [3]; “Not Active” in [4]; “Not Active” in data set [6]; “Not Active” in data set [9]; 15300 in [10]. Also, the Activity in [12] worked out at 1118 mm2; in data set [13], 1788 mm2. The Ratio in data set [7] was found to be 0.581.

Turning to `Nn1c(-c2cc3c(s2)CCCC3)n[nH]c1=S`, the IC50 was 2670 nM in data set [1], 2200 nM in [5], 12 nM in data set [8] and 140 nM in data set [11]. The Activity is reported as 3920 in data set [2]; 5869 in [3]; “Not Active” in data set [4]; “Not Active” in [6]; “Not Active” in [9]; 7250 in data set [10]. Moreover, the Activity was 1800 mm2 in data set [15], 1024 mm2 in data set [12] and 1286 mm2 in data set [13]. Moreover, the results for the Ratio in data set [7] and in data set [14] were 0.532 and 1.654, respectively.

`CCn1c(-c2cc3c(s2)CCCC3)n[nH]c1=S`: the IC50 came out at 1810 nM in data set [1], 120 nM in [5], 460 nM in [8] and 290 nM in [11]. Further, the Activity is reported as 3700 in data set [2]; 4992 in data set [3]; “Not Active” in [4]; “Not Active” in data set [6]; “Not Active” in data set [9]; 5287 in data set [10]. For the same compound, the figures for the Activity in data set [12] and in data set [13] were 997 mm2 and 1823 mm2, respectively. Moreover, the Ratio in [7] is given as 0.518; in [14], 0.001; in data set [16] it was 0.

Take `CCNC(=S)NNC(=O)c1cc2c(s1)CCCC2`: the Activity in data set [3] is recorded as 768; in data set [4], “Not Active”; in data set [6], “Not Active”; in data set [9] it was “Not Active”; in data set [17] it was “Toxic”; in [10], 2040. Further, the Activity in data set [12] came out at 146 mm2. The IC50 came to 110 nM in [5] and 14 nM in data set [11]. The Ratio in data set [7] is 0.08.

The values above are taken from ChEMBL document CHEMBL1152851, “Synthesis, cytotoxicity and effects of some 1,2,4-triazole and 1,3,4-thiadiazole derivatives on immunocompetent cells” (Eur J Med Chem, 2009).
